Activity calls are given as the source filed them. The calls are words filed in the database; no cut-off is given here.
Assays:
BJ [1] = experiment: Induction of apoptosis in human BJ cells assessed as caspase 3 activation at 100 uM after 2 days; format: functional, cell-based
How it was run: (§1)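 HepG2 hepatocellular carcinoma, Rh30 rhabdomyosarcoma and hTERT-immortalized BJ foreskin fibroblast cells were exposed to compound at 100 μM for 2 days. Caspase-3/7 activity was then read with Caspase3/7-Glo reagent and expressed as a proportion of the DMSO control (set to 1), as the mean of three independent experiments.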

SJRH30 [2] = experiment: Induction of apoptosis in human Rh30 cells assessed as caspase 3 activation at 100 uM after 2 days; format: functional, cell-based; how it was run: as §1
SJRH30 [3] = experiment: Induction of apoptosis in human Rh30 cells assessed as caspase 7 activation at 100 uM after 2 days; format: functional, cell-based; how it was run: as §1
HepG2 [4] = experiment: Induction of apoptosis in human HepG2 cells assessed as caspase 7 activation at 100 uM after 2 days; format: functional, cell-based; how it was run: as §1
[5] = target: T1, Segment polarity protein dishevelled homolog DVL-3 (Homo sapiens, UniProt Q92997); experiment: Antagonist activity at human Dvl3 assessed as inhibition of interaction between Dvl3 PDZ domain and […] by alphaScreen assay; format: functional
T1 sequence (Q92997 whole entry): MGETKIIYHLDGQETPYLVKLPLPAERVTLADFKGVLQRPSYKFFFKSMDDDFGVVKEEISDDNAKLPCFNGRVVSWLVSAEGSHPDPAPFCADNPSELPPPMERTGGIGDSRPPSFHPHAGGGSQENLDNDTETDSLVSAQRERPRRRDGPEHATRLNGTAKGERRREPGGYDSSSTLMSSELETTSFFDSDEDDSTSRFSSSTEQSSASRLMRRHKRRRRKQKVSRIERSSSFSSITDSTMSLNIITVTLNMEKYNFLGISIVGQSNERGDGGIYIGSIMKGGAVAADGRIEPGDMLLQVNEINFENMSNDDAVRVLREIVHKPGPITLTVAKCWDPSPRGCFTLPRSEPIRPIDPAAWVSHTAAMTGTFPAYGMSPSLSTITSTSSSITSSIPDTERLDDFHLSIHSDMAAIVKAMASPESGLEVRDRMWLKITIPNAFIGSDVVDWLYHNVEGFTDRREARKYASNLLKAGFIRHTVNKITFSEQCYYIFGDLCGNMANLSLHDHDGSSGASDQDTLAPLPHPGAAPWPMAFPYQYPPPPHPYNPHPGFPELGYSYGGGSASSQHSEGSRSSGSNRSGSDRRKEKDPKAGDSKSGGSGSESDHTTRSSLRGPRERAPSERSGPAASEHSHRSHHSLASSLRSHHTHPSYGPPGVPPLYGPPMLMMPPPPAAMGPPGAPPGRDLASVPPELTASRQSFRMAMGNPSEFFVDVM
How it was run: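 Competitive AlphaScreen energy-transfer assay for binding of the Dvl PDZ domain to the Fz7 PDZ-binding region. IC50 fitted from binding curves, each the mean of three independent experiments.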

HepG2 [6] = experiment: Induction of apoptosis in human HepG2 cells assessed as caspase 3 activation at 100 uM after 2 days; format: functional, cell-based; how it was run: as §1
BJ [7] = experiment: Induction of apoptosis in human BJ cells assessed as caspase 7 activation at 100 uM after 2 days; format: functional, cell-based; how it was run: as §1
[8] = target: T2, Segment polarity protein dishevelled homolog DVL-1 (Homo sapiens, UniProt O14640); experiment: Antagonist activity at human Dvl1 assessed as inhibition of interaction between Dvl1 PDZ domain and […] by alphaScreen assay; format: functional
T2 sequence (O14640 whole entry): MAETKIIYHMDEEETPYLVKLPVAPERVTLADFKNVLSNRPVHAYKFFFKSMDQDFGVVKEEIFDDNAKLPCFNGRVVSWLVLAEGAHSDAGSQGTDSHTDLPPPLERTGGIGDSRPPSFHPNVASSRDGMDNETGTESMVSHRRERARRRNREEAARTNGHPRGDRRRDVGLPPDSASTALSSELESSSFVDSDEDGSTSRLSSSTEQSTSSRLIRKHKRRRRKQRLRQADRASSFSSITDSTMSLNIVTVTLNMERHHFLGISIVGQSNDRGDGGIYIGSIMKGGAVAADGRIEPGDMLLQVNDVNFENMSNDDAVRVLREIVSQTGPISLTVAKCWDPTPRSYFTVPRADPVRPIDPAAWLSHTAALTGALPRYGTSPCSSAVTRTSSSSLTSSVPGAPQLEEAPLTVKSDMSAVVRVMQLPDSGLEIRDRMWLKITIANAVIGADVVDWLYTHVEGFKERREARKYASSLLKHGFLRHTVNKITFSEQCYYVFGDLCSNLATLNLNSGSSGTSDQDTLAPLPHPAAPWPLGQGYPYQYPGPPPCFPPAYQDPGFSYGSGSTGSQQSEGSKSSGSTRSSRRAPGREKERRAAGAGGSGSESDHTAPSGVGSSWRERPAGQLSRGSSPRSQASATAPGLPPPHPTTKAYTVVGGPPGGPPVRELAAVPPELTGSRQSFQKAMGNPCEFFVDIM

SMILES | Activity (BJ [1]) | Activity (SJRH30 [2]) | Activity (SJRH30 [3]) | Activity (HepG2 [4]) | IC50 [5] [µM] | Activity (HepG2 [6]) | Activity (BJ [7]) | IC50 [8] [µM]
Cc1cc2[nH]c(C(=O)NCc3ccccc3)c(CCc3ccccc3)c2cc1C(=O)O | inactive | Active | Active | Active | 291 | Active | inactive | 
Cc1cc2[nH]c(C(=O)NCC3CCCCC3)c(CCc3ccccc3)c2cc1C(=O)O |  |  |  |  | 309 |  |  | 
CCCNC(=O)c1[nH]c2cc(C)c(C(=O)O)cc2c1CCc1ccccc1 |  |  |  |  | > 500 |  |  | > 500
CCC(C)CNC(=O)c1[nH]c2cc(C)c(C(=O)O)cc2c1CCc1ccccc1 (stereo not drawn) | inactive | Active | Active | Active | 160 | Active | inactive | 
Cc1cc2[nH]c(C(=O)NC(C)(C)C)c(CCc3ccccc3)c2cc1C(=O)O |  |  |  |  | > 500 |  |  | > 500
Cc1cc2[nH]c(C(=O)NCCC(=O)O)c(CCc3ccccc3)c2cc1C(=O)O |  |  |  |  | > 500 |  |  | > 500
COC(=O)c1cc2c(CCc3ccccc3)c(C(=O)NC3CCCCC3)[nH]c2cc1C |  |  |  |  | 57 |  |  | 
Cc1cc2[nH]c(C(=O)NC3CCCCC3)c(CCc3ccccc3)c2cc1C(=O)O | inactive | Active | Active | Active | 23 | Active | inactive | 
Cc1cc2c(cc1C(=O)O)c(CCc1ccccc1)c(C(=O)NC1CCCCC1)n2C | inactive | Active | Active | Active | 92 | Active | inactive | 
Cc1cc2[nH]c(C(=O)NCC3CC3)c(CCc3ccccc3)c2cc1C(=O)O |  |  |  |  | > 500 |  |  | > 500

— ChEMBL document CHEMBL1143159, “Indole-2-amide based biochemical antagonist of Dishevelled PDZ domain interaction down-regulates Dishevelled-driven Tcf transcriptional activity” (Bioorg Med Chem Lett, 2008)
